Columns and labels:
[1] = tested on: HaCaT; assay: Induction of apoptosis in human HaCaT cells assessed as early phase apoptotic cells at 446 uM after 9 hrs by AnnexinV-FITC/propidium iodide based FACS flow cytometry; format: functional
Summary of the method: (§1)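 HaCaT cells at 10^6 cells/ml were attached overnight and exposed to vehicle, 111.6, 223.2 or 446 µM for 9 h. Cells were then trypsinized, washed in ice-cold PBS and stained with Annexin V-FITC/PI. FACScan analysis used FL1/FL2, 10,000 events per sample, scatter gating, and quadrants set with single-stain controls. Runs were in triplicate and results are means of two experiments.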

[2] = tested on: HaCaT; assay: Induction of apoptosis in human HaCaT cells assessed as late phase apoptotic/necrotic cells at 223.2 uM after 9 hrs by AnnexinV-FITC/propidium iodide based FACS flow cytometry; format: functional; summary of the method: as §1
[3] = tested on: U-937; assay: Growth inhibition of human U937 cells after 72 hrs by Cell Titer 96 aqueous one solution assay; format: functional
Summary of the method: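 Cells were grown in RPMI with 10% FBS, 2 mM L-glutamine and penicillin/streptomycin. They were seeded at 10,000 cells/well in round-bottom plates and exposed to compounds for 72 h (eight concentrations, six replicates). Cell Titer 96 AQueous One reagent was then added for 3 h at 37 °C and absorbance was read at 492 nm. Values are means, n = 6.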

[4] = Growth inhibition of human NHEK cells after 72 hrs by neutral red uptake assay; format: functional
Summary of the method: (§2)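 Neutral red uptake assay over 72 h. Cells were seeded at 10,000 cells/well and attached overnight, then exposed to eight concentrations with six replicates (DMSO <1%). CCD-1106 were grown in keratinocyte SFM with supplements. HaCaT were grown in DMEM with 10% FBS and 2 mM L-glutamine. NHEK (pooled adult) were grown in keratinocyte growth medium with supplement. Values are means, n = 6, against the untreated control.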

[5] = molecular target: Epidermal growth factor receptor (Homo sapiens) (UniProt P00533); assay: Inhibition of EGFR-mediated ERK2 phosphorylation in HPV-16 transformed human CCD-1106 cells at 116.8 uM after 30 mins by densitometric analysis; format: cell-based
Summary of the method: (§3)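 CCD-1106 cells were treated with compound for 30 min at 37 °C, then stimulated with EGF. Lysates were separated by SDS-PAGE, blotted to nitrocellulose and blocked in 3% BSA/NaTT. Blots were probed with p-ERK (E-4) or p-p38 (D-8) antibodies, detected by ECL and quantified by densitometry.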

[6] = tested on: HaCaT; assay: Induction of apoptosis in human HaCaT cells assessed as activation of caspase 3/7 after 12 hrs; format: functional, cell-based
Summary of the method: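 HaCaT cells were seeded at 10,000 cells/0.2 ml/well, attached overnight and exposed to compound (56–446 µM) for 12 h. Caspase-3/7 activity was measured with the Apo-ONE homogeneous kit, fluorescence 499/521 nm, in triplicate, with medium-only background wells. MTT viability was run in parallel. Results are means of two experiments, t-test against control.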

[7] = tested on: HaCaT; assay: Induction of apoptosis in human HaCaT cells assessed as viable cells at 446 uM after 9 hrs by AnnexinV-FITC/propidium iodide based FACS flow cytometry; format: functional; settings: read-out: Activity; summary of the method: as §1
[8] = molecular target: Epidermal growth factor receptor (Homo sapiens) (UniProt P00533); assay: Inhibition of phosphorylated EGFR dimerization in HPV-16 transformed human CCD-1106 cells at 126.7 uM after 30 mins by densitometric analysis; format: cell-based
Summary of the method: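 CCD-1106 cells were exposed to compounds for 30 min at 37 °C, then stimulated with EGF 50 ng/mL for 10 min. They were cross-linked with 2 mM BS3 for 30 min at room temperature and quenched with Tris (pH 7.5). Lysates were run on SDS-PAGE and immunoblotted for phospho-EGFR (Tyr1173) and total EGFR. The ~340 kDa dimer band was quantified by densitometry against the no-inhibitor control.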

[9] = tested on: HaCaT; assay: Cytotoxicity against human HaCaT cells assessed as LDH release after 24 hrs by CYTOX-96 assay; format: functional; settings: read-out: LD50 (the source's name)
Summary of the method: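 LDH release was read with the CytoTox 96 kit following the kit protocol after 6 or 24 h drug exposure. Cells were seeded at 10,000/well and attached overnight. Eight concentrations were run with six in-plate replicates; DMSO was <1% in all wells, with medium-only blanks. LD₅₀ is reported as mean ± S.E.M., n = 6. CCD-1106 were grown in supplemented keratinocyte SFM; HaCaT in DMEM/10% FBS.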

[10] = molecular target: Epidermal growth factor receptor (Homo sapiens) (UniProt P00533); assay: Inhibition of EGFR-mediated p38 phosphorylation in HPV-16 transformed human CCD-1106 cells at 116.8 uM after 30 mins by densitometric analysis; format: cell-based; summary of the method: as §3
[11] = tested on: HaCaT; assay: Growth inhibition of human HaCaT cells after 72 hrs by neutral red uptake assay; format: functional; summary of the method: as §2

Chain of Epidermal growth factor receptor (Homo sapiens) (P00533 whole entry): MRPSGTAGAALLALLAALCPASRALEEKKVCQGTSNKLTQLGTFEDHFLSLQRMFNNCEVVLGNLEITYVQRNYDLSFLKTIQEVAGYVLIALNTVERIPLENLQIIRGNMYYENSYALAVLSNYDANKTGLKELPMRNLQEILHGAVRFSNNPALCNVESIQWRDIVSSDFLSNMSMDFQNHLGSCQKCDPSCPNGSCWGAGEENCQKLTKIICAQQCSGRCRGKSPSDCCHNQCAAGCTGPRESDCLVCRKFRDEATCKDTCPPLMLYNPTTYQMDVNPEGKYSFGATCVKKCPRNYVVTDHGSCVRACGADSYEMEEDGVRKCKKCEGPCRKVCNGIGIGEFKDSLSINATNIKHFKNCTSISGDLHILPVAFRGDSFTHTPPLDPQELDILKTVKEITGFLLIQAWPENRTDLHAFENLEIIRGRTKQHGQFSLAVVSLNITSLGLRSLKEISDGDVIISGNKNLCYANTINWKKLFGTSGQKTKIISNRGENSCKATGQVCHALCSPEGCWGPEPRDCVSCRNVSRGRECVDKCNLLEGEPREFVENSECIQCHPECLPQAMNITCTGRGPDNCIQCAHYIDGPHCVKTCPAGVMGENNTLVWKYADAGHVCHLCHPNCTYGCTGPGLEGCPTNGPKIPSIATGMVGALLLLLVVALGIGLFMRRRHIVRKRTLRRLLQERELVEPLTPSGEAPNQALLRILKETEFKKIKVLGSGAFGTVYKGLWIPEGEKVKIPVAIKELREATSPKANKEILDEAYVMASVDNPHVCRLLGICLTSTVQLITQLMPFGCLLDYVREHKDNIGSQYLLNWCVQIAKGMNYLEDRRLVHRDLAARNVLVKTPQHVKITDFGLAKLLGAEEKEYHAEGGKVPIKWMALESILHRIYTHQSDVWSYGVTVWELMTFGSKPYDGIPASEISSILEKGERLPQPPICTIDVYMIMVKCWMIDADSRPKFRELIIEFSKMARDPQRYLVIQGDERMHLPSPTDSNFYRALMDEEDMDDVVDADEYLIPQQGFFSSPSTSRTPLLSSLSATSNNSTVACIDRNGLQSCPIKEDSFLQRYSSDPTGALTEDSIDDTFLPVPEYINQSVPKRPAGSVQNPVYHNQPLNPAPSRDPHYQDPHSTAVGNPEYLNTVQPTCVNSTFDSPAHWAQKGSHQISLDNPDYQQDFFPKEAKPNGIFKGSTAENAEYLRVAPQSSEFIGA

CCOc1cc(/C=N\Nc2nc3c(c(=O)n(C)c(=O)n3C)n2Cc2ccccc2)ccc1O
Activity [1]: 24% | Activity [2]: 10% | growth inhibition (GI) [3]: Dose-dependent effect | GI50 ([3]; U-937, 72 h): 46 µM | GI50 [4]: 54 µM | inhibition [5]: 33% | Activity [6]: Dose-dependent effect | viability at 446 µM [7]: 61% | inhibition [8]: 37% | CC50 [9]: 446 µM | inhibition [10]: 11% | GI50 [11]: 22 µM
